The source of these data is ChEMBL document CHEMBL4699450, “Nonclassical Phenyl Bioisosteres as Effective Replacements in a Series of Novel Open-Source Antimalarials” (J Med Chem, 2020).

SMILES strings stand for the structures. Values after ≈ are worked out from the molar mass of the structure shown. Active and inactive are the calls of the source. The rule behind the calls is not given here.

The subject of one data set is Plasmodium falciparum. The data set can be described thus: Antiplasmodial activity against Plasmodium falciparum 3D7 by SYBR green-I fluorescence dye based fluorescence assay. The data set is classed as functional, organism-based. The gist of the method: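 P. falciparum 3D7 grown in human red cells (1.25% or 5% suspension) in RPMI 1640 with 0.5% Albumax II, 12 mM bicarbonate, 0.2 mM hypoxanthine, pH 7.3, gentamicin, 37 °C, 1% O2/3% CO2. Ten-point dose-response, 1-in-3 dilutions; SYBR Green I DNA fluorescence (ex 485/em 528 nm); mefloquine control; percent inhibition vs high/no-inhibition controls; four-parameter fit; IC50 from ≥3 independent experiments.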

Data set [1] has as its target Voltage-gated inwardly rectifying potassium channel KCNH2 (Homo sapiens, UniProt Q12809). The data set can be described thus: Inhibition of human ERG.
A short description of data set [2]: Distribution coefficient, logD of compound at pH 7.4 by HPLC analysis. Conditions: octanol/water. In kind it is physicochemical. The gist of the method:
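LogD at pH 7.4 estimated by gradient HPLC, correlating retention (mean of 2 injections) against standards of known partition coefficient.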

Data set [3] can be described thus: Kinetic solubility in pH 6.5 phosphate buffer after 30 mins by nephelometry. Conditions: read-out: Kinetic_solubility. The data set is classed as physicochemical. The gist of the method: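 DMSO stock spiked into pH 6.5 phosphate buffer at 7 concentrations, final DMSO 1%; after 30 min precipitation read by nephelometry to give a solubility range.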
Data set [4] in a line: Half life in human liver microsomes at 1 uM in presence of NADPH-regenerating system. The data set is classed as ADME, Microsome. For orientation: Liver microsomes are vesicles of endoplasmic reticulum, rich in cytochrome P450 enzymes.
Data set [5] in a line: Half life in mouse liver microsomes at 1 uM in presence of NADPH-regenerating system. The data set is classed as ADME, Microsome.

Chain of Voltage-gated inwardly rectifying potassium channel KCNH2 (Q12809 whole entry): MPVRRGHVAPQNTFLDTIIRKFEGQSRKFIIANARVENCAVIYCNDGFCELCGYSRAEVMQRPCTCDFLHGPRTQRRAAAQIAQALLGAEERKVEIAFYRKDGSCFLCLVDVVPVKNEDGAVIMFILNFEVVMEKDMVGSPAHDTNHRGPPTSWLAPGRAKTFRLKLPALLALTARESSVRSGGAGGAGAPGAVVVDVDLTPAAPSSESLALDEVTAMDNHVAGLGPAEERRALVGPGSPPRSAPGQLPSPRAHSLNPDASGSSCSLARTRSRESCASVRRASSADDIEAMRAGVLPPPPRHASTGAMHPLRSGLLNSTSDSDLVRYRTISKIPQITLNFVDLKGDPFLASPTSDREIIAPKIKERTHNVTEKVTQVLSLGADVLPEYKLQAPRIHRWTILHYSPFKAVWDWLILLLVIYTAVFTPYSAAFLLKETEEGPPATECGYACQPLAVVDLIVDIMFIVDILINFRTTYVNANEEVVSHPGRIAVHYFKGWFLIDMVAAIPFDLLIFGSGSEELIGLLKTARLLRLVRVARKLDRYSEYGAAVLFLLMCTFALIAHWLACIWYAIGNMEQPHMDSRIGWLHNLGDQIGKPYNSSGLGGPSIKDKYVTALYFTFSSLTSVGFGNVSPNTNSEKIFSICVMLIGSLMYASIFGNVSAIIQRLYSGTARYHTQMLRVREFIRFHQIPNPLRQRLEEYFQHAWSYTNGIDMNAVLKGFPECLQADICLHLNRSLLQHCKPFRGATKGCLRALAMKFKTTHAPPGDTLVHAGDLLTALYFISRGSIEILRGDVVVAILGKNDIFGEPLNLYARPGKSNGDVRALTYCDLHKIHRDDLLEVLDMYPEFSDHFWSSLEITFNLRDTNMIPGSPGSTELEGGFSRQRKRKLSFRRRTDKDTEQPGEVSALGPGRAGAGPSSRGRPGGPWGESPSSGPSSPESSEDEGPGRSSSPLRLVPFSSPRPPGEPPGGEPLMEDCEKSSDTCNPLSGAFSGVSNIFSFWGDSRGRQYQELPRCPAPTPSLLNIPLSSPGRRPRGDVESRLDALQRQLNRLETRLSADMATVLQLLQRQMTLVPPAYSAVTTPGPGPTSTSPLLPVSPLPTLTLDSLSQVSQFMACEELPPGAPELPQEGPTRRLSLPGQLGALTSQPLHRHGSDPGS

`c1ccc(CCOc2cncc3nnc(C4CCOCC4)n23)cc1`: in the data set on Plasmodium falciparum, the result was inactive.
One may read the IC50 as the concentration that gives 50% inhibition. Higher therefore signals lower potency. The logD is the decadic logarithm of the distribution of all forms, ionised or not, between an organic phase and buffer at a given pH. Read a high logD as a more lipophilic compound. Usually half-life stands for how long it takes for the measured level to halve. In turn, `FC(F)Oc1ccc(-c2nnc3cncc(OCCc4ccccc4)n23)cc1` yielded an IC50 in data set [1] of 7.41 µM. In addition, the logD in data set [2] came to 3.7. Also, the solubility kinetic at 0.5 h in data set [3] worked out at 6.3 µg/mL (≈ 16.5 µM). The half-life at 1 µM in data set [4] amounted to 26 min; in data set [5], 7 min.
With `CC(C)(C)OC(=O)N1CCC(c2nnc3cncc(OCCc4ccccc4)n23)C1` (stereo unspecified), in the data set on Plasmodium falciparum, the result was inactive.
The same measure, in the same setting: for `FC(F)Oc1ccc(-c2nnc3cncc(OC[C@H]4C[C@@H]5C[C@@H]4[C@@H]4O[C@H]54)n23)cc1` the value was “inactive”; for `c1ccc(CCOc2cncc3nnc(C4CCNCC4)n23)cc1`, “inactive”.
Same read-out and setting: in the case of `FC(F)Oc1ccc(-c2nnc3cncc(Oc4ccccc4)n23)cc1` it was “inactive”; in that of `c1ccc(CCOc2cncc3nnc(C4CCNC4)n23)cc1` (stereo unspecified), “inactive”.
Still for that read-out and setting: in the case of `FC(F)Oc1ccc(-c2nnc3cncc(OCCN4CC5(COC5)C4)n23)cc1` it was “inactive”; in that of `FC(F)Oc1ccc(-c2nnc3cncc(OCCN4CCNCC4)n23)cc1`, “inactive”; in that of `CC(C)(C)OC(=O)N1CCN(CCOc2cncc3nnc(-c4ccc(OC(F)F)cc4)n23)CC1`, “inactive”.
Turning to `FC(F)Oc1ccc(-c2nnc3cncc(OCCC45C6C7C8C6C4C8C75)n23)cc1` (stereo unspecified), the result in the data set on Plasmodium falciparum was Active. Also, the IC50 in data set [1] is 4.26 µM. Further, the logD in data set [2] was 4.3. Besides, the solubility kinetic at 0.5 h in data set [3] was less than 1.6 µg/mL. Also, the results for the half-life at 1 µM in data set [4] and in data set [5] were 9 min and 3 min, respectively.
Turning to `FC(F)Oc1ccc(-c2nnc3cncc(OCCN4CCCC4)n23)cc1`, the outcome with Plasmodium falciparum was inactive.
The same measure, in the same setting: in the case of `CC(C)(C)OC(=O)N1CCC(c2nnc3cncc(OCCc4ccccc4)n23)CC1` it was “inactive”; in that of `c1ccc(CCOc2cncc3nnc(C4CCOC4)n23)cc1` (stereo unspecified), “inactive”; in that of `FC(F)Oc1ccc(-c2nnc3cncc(OCCC4COC4)n23)cc1`, “inactive”.
For `FC(F)Oc1ccc(-c2nnc3cncc(OCC45CC(C(F)F)(C4)C5)n23)cc1`, the outcome with Plasmodium falciparum was Active. This compound also yielded a logD in data set [2] of 3.6. The solubility kinetic at 0.5 h in data set [3] stood at 6.3 µg/mL (≈ 15.4 µM). Further, the half-life at 1 µM in data set [4] was determined as 190 min; in data set [5] it was 66 min.
As for `FC(F)Oc1ccc(-c2nnc3cncc(OCCN4CCCCC4)n23)cc1`, the result with Plasmodium falciparum was inactive.
On to `FC(F)Oc1ccc(-c2nnc3cncc(OC[C@H]4C[C@@H]5C[C@@H]4[C@H]4O[C@@H]54)n23)cc1`, for which the outcome in the data set on Plasmodium falciparum was inactive.
